EP2 mod: modulates human prostaglandin E2 receptor EP2 signaling; EP2-expressing cells, cAMP HTRF FRET, PGE2 co-stimulation; induction, % at 25 µM; actives 0.83% (n = 260,000);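 active means compounds whose cAMP rise, as percent of the full-agonist control response, exceeds 60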;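 further: rat C6 glioma line stably carrying human EP2 under a CMV promoter; the protocol text gives 20 µM as final concentration; 100% = response of wells given 1 µM PGE2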
Target sequence (P43116 whole entry, looked up): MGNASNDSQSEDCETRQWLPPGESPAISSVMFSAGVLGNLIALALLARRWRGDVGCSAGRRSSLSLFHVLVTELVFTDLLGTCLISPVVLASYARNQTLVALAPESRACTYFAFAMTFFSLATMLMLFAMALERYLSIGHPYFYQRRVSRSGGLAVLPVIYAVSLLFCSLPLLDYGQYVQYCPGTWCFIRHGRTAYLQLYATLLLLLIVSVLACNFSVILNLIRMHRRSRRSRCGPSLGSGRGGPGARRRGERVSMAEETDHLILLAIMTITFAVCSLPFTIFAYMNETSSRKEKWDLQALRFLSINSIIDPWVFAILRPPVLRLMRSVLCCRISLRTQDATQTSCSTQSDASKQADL
NPY Y1 blocker: antagonists of human neuropeptide Y receptor Y1. P25929. HEK293-CNG Y1 cells, membrane potential fluorescence; NPY at EC95, then isoproterenol. inhibition, % at 3.6 µM. actives 1% (n = 200,000);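 active means inhibition above the campaign mean inhibition of all tested compounds plus 3 SD, cut at about 20% in these data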;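 further: 0% = DMSO wells given NPY plus isoproterenol and 100% = isoproterenol alone without NPY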
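Material: HEK293 Y1/CNG channel cell line | Also added: NPY (25 nM), isoproterenol (1 µM), Ro 20-1724 (25 µM) | Compound: One concentration, 3.6 µM, in 0.4% DMSO | Schedule: 3 h dye uptake, 1 h room-temperature compound, 45 min post-isoproterenol | Signal: Membrane-potential fluorescent dye readout | Read-out: % inhibition of NPY effect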
NPY-Y1 PAM-ag: human NPY-Y1 potentiation or agonism, primary screen; P25929; activation, % at 3.6 µM; AID 1304; NPY-Y1 expressing cells, potentiator/agonist activation; actives 0.37% (n = 220,000); in the data active means activation above about 33%, passing the limit was not always enough;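 further: cells stimulated with NPY at EC10 then isoproterenol at EC100; 0% = low agonist plus stimulus and 100% = saturating agonist plus stimulus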
PGE2 EP2 inh: blocks the human prostaglandin E2 receptor EP2; C6 glioma cells expressing human EP2, cAMP TR-FRET; cells stimulated with saturating PGE2; inhibition, % at 25 µM; actives 0.52% (n = 260,000); AID 1422;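 active means percent inhibition above 40 after rounding to a whole number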;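 further: rat C6 glioma host cells with rolipram phosphodiesterase inhibitor present; the protocol text gives 20 µM as final concentration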
NPY-Y2 antag: blocks the human neuropeptide Y Y2 receptor. P49146. NPY-Y2 expressing cells, antagonist mode. inhibition, % at 2.7 µM. actives 0.99% (n = 140,000). AID 793; in the data active means inhibition above about 17%;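 further: 0% = vehicle with agonist challenge and 100% = reference antagonist with challenge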
NPY2 pot ag: human NPY-Y2 potentiation or agonism, primary screen; P49146; cells expressing NPY-Y2, potentiator/agonist read-out; activation, % at 3.6 µM; actives 0.45% (n = 220,000); AID 1359; in the data active means activation above about 27%;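 further: cells stimulated with NPY near EC25 plus isoproterenol at EC100; 0% = vehicle plus submaximal agonist and 100% = vehicle plus saturating agonist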
EP2 cAMP induct: human EP2 receptor cAMP induction, negative in counter-screens; shares compounds with EP2 mod; AID 1080; actives 47% (n = 1,300); calls only at 20 µM (by protocol); C6 glioma EP2 cells, cAMP HTRF induction; plus low (about EC15) PGE2 agonist;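 active means cAMP induction above 50% in the main assay while under 30% in all four parallel counter assays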;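 further: rat C6 glioma cells stably expressing human EP2 receptor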
An asterisk follows results filed as active. Compounds with a hit are over-represented: about 2.8% of the library has one in this group of screens.

What do the screens show for `CC1CN(c2nc3c(c(=O)[nH]2)CCN(Cc2cnc4ccccc4c2)C3)CC(C)O1` (configuration not stated)?
EP2 mod: -31.7

How did O=c1c2c(n3cnnc3n1C1CCCCC1)-c1ccccc1CC21CCCCC1 do in these assays?
EP2 mod: 68.5*; NPY Y1 blocker: -6.4; NPY-Y1 PAM-ag: -10.0; PGE2 EP2 inh: 9.4; NPY-Y2 antag: 2.0; NPY2 pot ag: 5.6; EP2 cAMP induct: active

How did C=CCn1c(CNC(=O)c2cccs2)nnc1SCC(=O)c1ccc(Br)cc1 do in these assays?
EP2 mod: 52.0; NPY Y1 blocker: 0.3; NPY-Y1 PAM-ag: -7.0; PGE2 EP2 inh: 5.3; NPY-Y2 antag: 1.2; NPY2 pot ag: -3.2; EP2 cAMP induct: inactive

Results for S=c1[nH]nc(-c2ccc(Br)o2)n1Cc1ccccc1 ?
EP2 mod: 62.1*; NPY Y1 blocker: 7.4; NPY-Y1 PAM-ag: -18.0; PGE2 EP2 inh: 8.2; NPY-Y2 antag: 9.5; NPY2 pot ag: -16.1; EP2 cAMP induct: inactive

Results for O=C(COC(=O)c1ccccc1Cl)Nc1ccc2c(c1)OCO2 ?
EP2 mod: -27.2; PGE2 EP2 inh: 7.7

How did CNc1oc(-c2ccc(Cl)cc2)nc1P(=O)(c1ccccc1)c1ccccc1 do in these assays?
EP2 mod: 68.2*; NPY Y1 blocker: -0.8; NPY-Y1 PAM-ag: 16.3; PGE2 EP2 inh: 4.9; NPY-Y2 antag: 1.6; NPY2 pot ag: -3.6; EP2 cAMP induct: active

What do the screens show for `O=C(COc1cccc(NC(=O)c2ccccc2)c1)c1ccccc1`?
EP2 mod: -84.8; NPY Y1 blocker: 6.5; NPY-Y1 PAM-ag: 11.2; PGE2 EP2 inh: 1.8; NPY2 pot ag: 7.7

What do the screens show for `C=CCSc1nc(N(CC)CC)c2sccc2n1`?
EP2 mod: 66.7*; NPY Y1 blocker: 4.8; NPY-Y1 PAM-ag: -23.5; PGE2 EP2 inh: 14.0; NPY-Y2 antag: 7.5; NPY2 pot ag: -23.7; EP2 cAMP induct: inactive

How did Nc1nc(SCC(=O)Nc2ccccc2C(F)(F)F)[nH]c(=O)c1-c1ccccc1 do in these assays?
EP2 mod: 23.2; NPY Y1 blocker: 4.9; NPY-Y1 PAM-ag: -8.0; PGE2 EP2 inh: 3.8; NPY2 pot ag: -6.9

How did CCOC(=O)Nc1ccc2c(c1)N(C(=O)CN1CCCCC1)c1ccccc1CC2 do in these assays?
EP2 mod: -27.8; PGE2 EP2 inh: 10.8

How did Cc1cccc(C)c1OC(=O)C(c1ccccc1)c1ccccc1 do in these assays?
EP2 mod: 66.4*; NPY Y1 blocker: 10.6; NPY-Y1 PAM-ag: -24.6; PGE2 EP2 inh: 19.4; NPY-Y2 antag: 10.7; NPY2 pot ag: -13.8; EP2 cAMP induct: inactive

Results for OC1(c2ccc(Br)cc2)CN(c2ccccc2)C2=[N+]1CCS2 (configuration not stated) ?
EP2 mod: 75.0*; NPY Y1 blocker: 3.0; NPY-Y1 PAM-ag: 8.1; PGE2 EP2 inh: 14.0; NPY2 pot ag: 16.5; EP2 cAMP induct: active

Results for COC(=O)c1ccccc1NC(=O)CSc1nnnn1-c1ccc2c(c1)OCCO2 ?
EP2 mod: -69.1; PGE2 EP2 inh: 11.1

How did CC1CCC(NC(=O)CN2CCC(O)(c3cccnc3)CC2)CC1 (configuration not stated) do in these assays?
EP2 mod: -27.9

What do the screens show for `COc1ccc2nc3c(cc2c1)CN(CC1CC1)C(=O)C(C)O3` (configuration not stated)?
EP2 mod: -6.7; PGE2 EP2 inh: 9.1

What do the screens show for `CCn1nnc(-c2ccccc2NC(=O)c2cc(OC)cc(OC)c2)n1`?
EP2 mod: 73.9*; NPY Y1 blocker: 4.0; NPY-Y1 PAM-ag: -21.1; PGE2 EP2 inh: 3.1; NPY-Y2 antag: 3.3; NPY2 pot ag: -4.3; EP2 cAMP induct: active

What do the screens show for `Cc1ccccc1NC(=O)CSc1nc(COc2ccccc2)nc2ccccc12`?
EP2 mod: 84.5*; NPY Y1 blocker: 10.3; NPY-Y1 PAM-ag: -12.4; PGE2 EP2 inh: 7.2; NPY-Y2 antag: 10.1; NPY2 pot ag: -0.3; EP2 cAMP induct: inactive
